Measurements published in paper PMC8320615 (Current Research in Toxicology, 2021).
Like-named read-outs stand apart in the source and are kept apart here.

Assays:
[1] = test system: HepaRG cells; experiment: MTT cytotoxicity on HepaRG cells in HK-2/HepaRG co-culture; format: cell-based; conditions: co-culture; for IC50: MTT; for effect on viability of HepaRG cells (in words): per Table 3
Method in brief: (§1)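 HK-2 (RPMI-1640) and HepaRG (William's E plus Tox supplement), passages 10–15, seeded together in IdMOC plates and allowed 4 h at 37 °C, 5% CO2. Test compound at several concentrations, DMSO ≤0.5% final, for 24 h and 48 h; MTT read-out. Triptolide positive control: 10 μmol/L for HK-2, 25 μmol/L for HepaRG. IC50 by nonlinear regression; mean ± SD. 48 h IC50 under 100 μM scored toxic.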

[2] = test system: HK-2 cells; experiment: MTT cytotoxicity on HK-2 cells in HK-2/HepaRG co-culture; format: cell-based; conditions: co-culture; for IC50: MTT
Method in brief: as §1

[3] = MTT cytotoxicity on HepaRG cells in HK-2/HepaRG co-culture; format: cell-based; conditions: human; for IC50 at 24 h / IC50 at 48 h: HepaRG cells in co-culture with HK-2 cells (IdMOC plates)
Method in brief: as §1

[4] = MTT cytotoxicity on HK-2 cells in HK-2/HepaRG co-culture; format: cell-based; conditions: human; for IC50 at 24 h / IC50 at 48 h: HK-2 cells in co-culture with HepaRG cells (IdMOC plates)
Method in brief: as §1

[5] = Method in brief: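 Liver call by software prediction over five injury markers (AlkPhos, GGT, LDH, SGOT, SGPT), positive when three are positive. Kidney call by a self-built QSAR classifier (accuracy 76.7%) giving positive/negative. In vitro, 48 h MTT IC50 under 100 μM in HK-2/HepaRG co-culture counted as toxic. Compounds flagged when either approach was positive.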
[6] = test system: HK-2 cells; experiment: MTT cytotoxicity on HK-2 cells in single culture; format: cell-based; conditions: Homo sapiens, HK-2, 24 h, read-out: IC50 HK-2 Single culture
Method in brief: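 HK-2 cells (passages 10–15) in RPMI-1640 with 10% FBS at 37 °C, 5% CO2, cultured alone and exposed 24 h to a range of test compound concentrations, DMSO ≤0.5% final; vehicle control 0.5% DMSO. Viability by MTT; IC50 from nonlinear regression.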

[7] = reported in the literature ref Wang et al., 2009; cited from earlier work
[8] = read-out: Hepatic cytotoxicity IC50 HepaRG 24 h, 24 h
[9] = read-out: Hepatic cytotoxicity IC50 HepaRG 48 h, 48 h
[10] = read-out: Renal cytotoxicity IC50 HK-2 24 h, 24 h
[11] = read-out: Renal cytotoxicity IC50 HK-2 48 h, 48 h

Compound	IC50 [1, 8] [µM]	IC50 [1, 9] [µM]	IC50 [2, 10] [µM]	IC50 [2, 11] [µM]	IC50 at 24 h [3] [µM]	IC50 at 48 h [3] [µM]	IC50 at 24 h [4] [µM]	IC50 at 48 h [4] [µM]	further results
2-O-β-D-Glucoside-9-dehydroxyeurotinone [No. 22]	> 500	> 500	> 500	> 500					
9-Dehydroxyeurotinone (EDG) [No. 21]	448	331	380	111					
COc1cc2c(c(OC)c1OC)C(=O)c1c(cc(C)c(O)c1OC)C2=O [No. 1, Chryso-obtusin]					71.9	388	53	33.6	
COc1cc2c(c(O)c1OC)C(=O)c1c(cc(C)c(O)c1OC)C2=O [No. 2, Obtusin]	298	81.2	50.5	57.8					both hepatotoxicity and nephrotoxicity (in words) [5]: both hepatotoxicity and nephrotoxicity
COc1c(O)c(C)cc2c1C(=O)c1c(O)cccc1C2=O [No. 3, Obtusifoline]					117	35	310	389	
COc1ccc2c(c1OC)C(=O)c1c(cc(C)c(O)c1OC)C2=O [No. 4, 1,7,8-methoxyl-2-hydroxyl-3-methyl-anthraquinone]	420	192	332	37.5					
COc1c(O)cc2c(c1O)C(=O)c1c(cc(C)c(O)c1OC)C2=O [No. 5, Aurantio-obtusin]					333	75.5	> 500	117	effect on viability of HepaRG cells (in words) [1]: decreased the viability of HepaRG cells
COc1c(O)c(C)cc2c1C(=O)c1c(cc(O)c(O)c1O)C2=O [No. 6, 1,2,3,7-tetrahydroxy-8-methoxy-6-methyl-anthraquinone]					> 500	209	> 500	283	
COc1c(O)c(C)cc2c1C(=O)c1c(ccc(O)c1O)C2=O [No. 7, 1,2,7-trihydroxy-8-methoxy-6-methyl-9,10-anthraquinone]					> 500	44.2	> 500	> 500	
Cc1cc(O)c2c(c1)C(=O)c1cc(O)cc(O)c1C2=O [No. 8, Emodin]					125	31.9	89	122	IC50 [6]: 140 µM; effect on viability of HepaRG cells (in words) [1]: decreased the viability of HepaRG cells; both hepatotoxicity and nephrotoxicity (in words) [5]: both hepatotoxicity and nephrotoxicity
Cc1cc(O)c2c(c1)C(=O)c1cccc(O)c1C2=O [No. 9, Chrysophanol]					> 500	170	> 500	93.9	
O=C1c2cccc(O)c2C(=O)c2c(O)cc(CO)cc21 [No. 10, Aloe-emodin]					> 500	96.2	> 500	134	effect on viability of HepaRG cells (in words) [1]: decreased the viability of HepaRG cells; nephrotoxicity in vivo (in words) [7]: nephrotoxic
O=C(O)c1cc(O)c2c(c1)C(=O)c1cccc(O)c1C2=O [No. 11, Rhein]					307	36.1	229	44.1	effect on viability of HepaRG cells (in words) [1]: decreased the viability of HepaRG cells; both hepatotoxicity and nephrotoxicity (in words) [5]: both hepatotoxicity and nephrotoxicity; effect on viability of HK-2 cells (in words) ([2]; per Table 3): reduced the viability of HK-2 cells
COc1cc(O)c2c(c1)C(=O)c1cc(C)cc(O)c1C2=O [No. 12, Physcion]					> 500	73.6	> 500	196	
Cc1cc2c(c(O)c1O)C(=O)c1c(O)cc(O)cc1C2=O [No. 13, Alaternin (quinone)]	> 500	> 500	> 500	> 500					
O=C(O)c1cc(O)c2c(c1)C(=O)c1cccc(O[C@@H]3O[C@H](CO)[C@@H](O)[C@H](O)[C@H]3O)c1C2=O [No. 15, Rhein-8-O-β-D-glucoside]	> 500	208	> 500	108					
COc1c(O[C@@H]2O[C@H](CO)[C@@H](O)[C@H](O)[C@H]2O)c(C)cc2c1C(=O)c1c(O)cccc1C2=O [No. 16, Obtusifoline-2-O-β-D-glucoside]	108	98.5	270	251					
O=C1c2ccccc2C(=O)c2ccccc21 [No. 17, 9,10-Anthracenedione]					93.4	84.4	> 500	138	
COc1cc2c(c(O)c1OC)C(=O)c1c(cc(C)c(O[C@@H]3O[C@H](CO)[C@@H](O)[C@H](O)[C@H]3O)c1OC)C2=O [No. 18, Gluco-obtusin]	178	125	255	> 500					
COc1c(O[C@@H]2O[C@H](CO)[C@@H](O)[C@H](O)[C@H]2O)cc2c(c1O)C(=O)c1c(cc(C)c(O)c1OC)C2=O [No. 20, Glucoaurantio-obtusin]	154		> 500						
CC(=O)OC[C@H]1O[C@@H](Oc2cc(O)cc3cc4oc(C)cc(=O)c4c(O)c23)[C@H](O)[C@@H](O)[C@@H]1O [No. 24, Nor-rubrofusarin-6-O-β-D-(6’-O-acetyl)glucopyranoside]	> 500	226	> 500	> 500					
CC(=O)c1c(C)cc2cc(O)cc(O[C@@H]3O[C@H](CO)[C@@H](O)[C@H](O)[C@H]3O)c2c1O [No. 25, 6-Hydroxymusizin-8-O-β-D-glucopyranoside]	> 500	317	> 500	> 500					
CC(C)[C@]12O[C@H]1[C@@H]1O[C@]13[C@]1(O[C@H]1C[C@H]1C4=C(CC[C@@]13C)C(=O)OC4)[C@@H]2O [Triptolide, reference compound]									viability at 25 μmol/L ([3]; HepaRG cells co-cultured with HK-2 cells in IdMOC plates): 50.5 ± 5.68%; viability at 10 μmol/L ([4]; HK-2 cells co-cultured with HepaRG cells in IdMOC plates): 43.6 ± 2.26%
